Each block holds one compound with its values, some of them ahead of it. The source made the active and inactive calls. The rule behind the calls is not given here.
Key:
Quadruplex DNA [1] = assay: Stabilization of 5'-FAM and 3'-TAMRA-labeled c-MYC G-quadruplex (unknown origin) assessed as change in melting temperature at 1 uM by FRET assay; assay type: nucleic-acid assay; settings: unidentified
In short: (§1)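 FRET melting of dual-labelled (5′-FAM/3′-TAMRA) promoter quadruplexes or duplex in 60 mM potassium cacodylate buffer, pH 7.4. ΔTm is taken against ligand-free Tm. The ligand was tested across a concentration series. Maximum measurable Tm is 93 °C.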

dsDNA [2] = assay: Stabilization of 5'-FAM and 3'-TAMRA-labeled dsDNA (unknown origin) assessed as change in melting temperature at 1 uM by FRET assay; assay type: nucleic-acid assay; in short: as §1
Quadruplex DNA [3] = assay: Stabilization of 5'-FAM and 3'-TAMRA-labeled k-RAS G-quadruplex (unknown origin) assessed as change in melting temperature at 1 uM by FRET assay; assay type: nucleic-acid assay; settings: unidentified; in short: as §1
Quadruplex DNA [4] = assay: Stabilization of 5'-FAM and 3'-TAMRA-labeled c-KIT2 G-quadruplex (unknown origin) assessed as change in melting temperature at 1 uM by FRET assay; assay type: nucleic-acid assay; settings: unidentified; in short: as §1
Quadruplex DNA [5] = assay: Stabilization of 5'-FAM and 3'-TAMRA-labeled c-KIT1 G-quadruplex (unknown origin) assessed as change in melting temperature at 1 uM by FRET assay; assay type: nucleic-acid assay; settings: unidentified; in short: as §1
HeLa [6] = assay: Cell cycle arrest in human HeLa cells assessed as accumulation at S phase at 5 uM incubated for 24 hrs by propidium iodide staining based flow cytometry (reference value: 10.8%); assay type: functional
[7] = Drug localization in nucleus of human HeLa cells at 5 uM incubated for 2 hrs by fluorescence microscopy; assay type: ADME, subcellular
In short: (§2)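 Intrinsic ligand fluorescence imaged by fluorescence microscopy in HeLa cells after 2 h at 5.0 μM. Merged images were used to assign nuclear versus cytoplasmic localisation.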

Quadruplex DNA [8] = assay: Binding affinity to pre-annealed k-RAS G-quadruplex (unknown origin) in 100 mM KCl, 10 mM Tris.HCl at pH 7.4 by fluorescence spectroscopy relative to untreated control; assay type: nucleic-acid assay, unidentified
In short: (§3)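 Fluorescence titration in 100 mM KCl, 10 mM Tris·HCl, pH 7.4. Excitation was 350 nm and emission was read at the 430 nm maximum. Ligand (1 μM for c-MYC) was titrated with increasing quadruplex or ds DNA, up to 20 equiv. Change in intensity was scored, and Kd was derived from the titration curves.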

Quadruplex DNA [9] = assay: Binding affinity to pre-annealed c-MYC G-quadruplex (unknown origin) assessed as increase in fluorescence intensity at 1 uM in 100 mM KCl, 10 mM Tris.HCl at pH 7.4 by fluorescence spectroscopy relative to untreated control; assay type: nucleic-acid assay; settings: unidentified; in short: as §3
Quadruplex DNA [10] = assay: Binding affinity to pre-annealed c-KIT1 G-quadruplex (unknown origin) in 100 mM KCl, 10 mM Tris.HCl at pH 7.4 by fluorescence spectroscopy relative to untreated control; assay type: nucleic-acid assay, unidentified; in short: as §3
Quadruplex DNA [11] = assay: Binding affinity to c-MYC G-quadruplex (unknown origin) by 1H-NMR spectroscopy; assay type: nucleic-acid assay; settings: unidentified
In short: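 1D 1H NMR of c-MYC quadruplex DNA at different ligand:DNA ratios, monitoring imino and aromatic regions against partial signal assignments. Chemical shift perturbation or line broadening was noted separately at ratios below 1 and at ratios of 1 or above.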

HeLa [12] = assay: Effect on GAPDH mRNA expression in human HeLa cells at 1 to 5 uM incubated for 24 hrs by RT-PCR method; assay type: ADME, cell-based
Quadruplex DNA [13] = assay: Binding affinity to pre-annealed c-MYC G-quadruplex (unknown origin) in 10 mM Tris.HCl buffer containing 100 mM KCl at pH 7.4 by UV/Visible spectroscopy; assay type: nucleic-acid assay, unidentified
In short: (§4)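 UV–vis titration of 20 μM ligand with preannealed c-MYC quadruplex (0–1.4 equiv) in 100 mM KCl, 10 mM Tris·HCl, pH 7.4. Hypochromicity was followed at the 362 nm ligand band, because the 298 nm band overlaps DNA absorbance. Kd was fitted with the Hill 1 equation.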

unidentified [14] = assay: Selectivity for 5'-FAM and 3'-TAMRA-labeled c-MYC G-quadruplex (unknown origin) over 5'-FAM and 3'-TAMRA-labeled c-KIT2 G-quadruplex (unknown origin)
[15] = Selectivity for 5'-FAM and 3'-TAMRA-labeled c-MYC G-qudaruplex (unknown origin) over 5'-FAM and 3'-TAMRA-labeled c-KIT1 G-qudaruplex (unknown origin)
Quadruplex DNA [16] = assay: Binding affinity to pre-annealed c-MYC G-quadruplex (unknown origin) assessed as hypochromacity at 20 uM in 10 mM Tris.HCl buffer containing 100 mM KCl at pH 7.4 by UV/Visible spectroscopy; assay type: nucleic-acid assay; settings: unidentified; in short: as §4
HeLa [17] = assay: Induction of apoptosis in human HeLa cells assessed as late apoptotic cells level at 5 uM incubated for 24 hrs by Annexin V-FITC staining based flow cytometry (reference value: 0.8%); assay type: functional
Quadruplex DNA [18] = assay: Stabilization of 5'-FAM and 3'-TAMRA-labeled c-KIT2 G-quadruplex (unknown origin) assessed as change in melting temperature at 1 uM in presence of 100 nM to 10 uM dsDNA by FRET assay; assay type: nucleic-acid assay; settings: unidentified
A549 = assay: Cytotoxicity against human A549 cells incubated for 24 hrs by MTT assay; assay type: functional, cell-based; settings: A549, 24 h
In short: (§5)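 MTT growth-inhibition assay in HeLa, A549 and mouse C2C12 cells. Cells given 0.1% DMSO served as control. IC50 values were reported.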

HeLa [19] = assay: Cytotoxicity against human HeLa cells incubated for 24 hrs by MTT assay; assay type: functional, cell-based; in short: as §5
unidentified [20] = assay: Selectivity for 5'-FAM and 3'-TAMRA-labeled c-MYC G-quadruplex (unknown origin) over 5'-FAM and 3'-TAMRA-labeled k-RAS G-quadruplex (unknown origin)
Quadruplex DNA [21] = assay: Stabilization of c-MYC G-quadruplex in human HeLa cells assessed as reduction in c-MYC mRNA level at 5 uM incubated for 24 hrs by RT-PCR method; assay type: cell-based; parameters: scale not given: the % may be the effect or the level left
In short: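 qRT-PCR on HeLa cells treated 24 h at 1.0, 2.5 or 5.0 μM. c-MYC mRNA was normalised to GAPDH and compared with 0.1% DMSO-treated control.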

Quadruplex DNA [22] = assay: Stabilization of c-MYC G-quadruplex in human HeLa cells assessed as reduction in c-MYC mRNA level at 5 uM incubated for 24 hrs by Western blot method; assay type: cell-based; parameters: scale not given: the % may be the effect or the level left; settings: in the assay text read “c-MYC protein level” for “c-MYC mRNA level”
In short: (§6)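 Western blot of HeLa lysates after 24 h at 1, 2.5 or 5 μM, with DMSO control. c-MYC was probed, GAPDH served as loading control, and bands were quantified by densitometry.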

HeLa [23] = assay: Effect on GAPDH protein expression in human HeLa cells at 1 to 5 uM incubated for 24 hrs by Western blot method; assay type: ADME, cell-based; in short: as §6
[24] = Drug localization in cytoplasm of human HeLa cells at 5 uM incubated for 2 hrs by fluorescence microscopy; assay type: ADME, subcellular; in short: as §2
Quadruplex DNA [25] = assay: Binding affinity to pre-annealed c-KIT2 G-quadruplex (unknown origin) in 100 mM KCl, 10 mM Tris.HCl at pH 7.4 by fluorescence spectroscopy relative to untreated control; assay type: nucleic-acid assay, unidentified; in short: as §3
Quadruplex DNA [26] = assay: Stabilization of 5'-FAM and 3'-TAMRA-labeled k-RAS G-quadruplex (unknown origin) assessed as change in melting temperature at 1 uM in presence of 100 nM to 10 uM dsDNA by FRET assay; assay type: nucleic-acid assay; settings: unidentified
dsDNA [27] = assay: Binding affinity to dsDNA (unknown origin) in 10 mM Tris.HCl buffer containing 100 mM KCl at pH 7.4 by UV/Visible spectroscopy; assay type: nucleic-acid assay
Quadruplex DNA [28] = assay: Stabilization of 5'-FAM and 3'-TAMRA-labeled c-MYC G-quadruplex (unknown origin) assessed as change in melting temperature at 1 uM in presence of 100 nM to 10 uM dsDNA by FRET assay; assay type: nucleic-acid assay; settings: unidentified
HeLa [29] = assay: Cell cycle arrest in human HeLa cells assessed as accumulation at G2/M phase at 5 uM incubated for 24 hrs by propidium iodide staining based flow cytometry (reference value: 25.5%); assay type: functional
dsDNA [30] = assay: Stabilization of 5'-FAM and 3'-TAMRA-labeled dsDNA (unknown origin) assessed as change in melting temperature at 5 uM by FRET assay; assay type: nucleic-acid assay; in short: as §1
HeLa [31] = assay: Induction of apoptosis in human HeLa cells assessed as viable cell level at 5 uM incubated for 24 hrs by Annexin V-FITC staining based flow cytometry; assay type: functional
C2C12 = assay: Cytotoxicity against mouse C2C12 cells incubated for 24 hrs by MTT assay; assay type: cell-based; settings: C2C12, 24 h; in short: as §5
Quadruplex DNA [32] = assay: Effect on parallel topology of c-MYC G-quadruplex (unknown origin) at 0 to 5 equivalent by CD spectroscopy; assay type: nucleic-acid assay; settings: unidentified
HeLa [33] = assay: Induction of apoptosis in human HeLa cells assessed as early apoptotic cells level at 5 uM incubated for 24 hrs by Annexin V-FITC staining based flow cytometry (reference value: 1.1%); assay type: functional
Quadruplex DNA [34] = assay: Stabilization of 5'-FAM and 3'-TAMRA-labeled c-KIT1 G-quadruplex (unknown origin) assessed as change in melting temperature at 1 uM in presence of 100 nM to 10 uM dsDNA by FRET assay; assay type: nucleic-acid assay; settings: unidentified
HeLa [35] = assay: Cell cycle arrest in human HeLa cells assessed as accumulation at G0/G1 phase at 5 uM incubated for 24 hrs by propidium iodide staining based flow cytometry (reference value: 61.5%); assay type: functional
HeLa [36] = assay: Cell cycle arrest in human HeLa cells assessed as accumulation at subG1 phase at 5 uM incubated for 24 hrs by propidium iodide staining based flow cytometry (reference value: 2.2%); assay type: functional
Quadruplex DNA [37] = assay: Binding affinity to pre-annealed c-MYC G-quadruplex (unknown origin) in 100 mM KCl, 10 mM Tris.HCl at pH 7.4 by fluorescence spectroscopy relative to untreated control; assay type: nucleic-acid assay, unidentified; in short: as §3
HeLa [38] = assay: Induction of apoptosis in human HeLa cells assessed as necrotic cells level at 5 uM incubated for 24 hrs by Annexin V-FITC staining based flow cytometry (reference value: 0.1%); assay type: functional
dsDNA [39] = assay: Binding affinity to 20 equivalents of dsDNA (unknown origin) in 100 mM KCl, 10 mM Tris.HCl at pH 7.4 by fluorescence spectroscopy relative to untreated control; assay type: nucleic-acid assay; in short: as §3

ΔTm (Quadruplex DNA [1]): 4.5 °C | ΔTm (dsDNA [2]): 0.5 °C | ΔTm (Quadruplex DNA [3]): 3.8 °C | ΔTm (Quadruplex DNA [4]): 2.8 °C | ΔTm (Quadruplex DNA [5]): 2.5 °C
Compound: O=C(O)c1ccc(Nc2ccc(-c3ccc(Nc4ccc(C(=O)O)cc4)c4ccccc34)c3ccccc23)cc1

ΔTm (Quadruplex DNA [1]): 23 °C | Drug uptake [7]: Active | Kd (Quadruplex DNA [8]): 11.4 to 13.8 µM | fold change (FC) (Quadruplex DNA [9]): 3.5 | Kd (Quadruplex DNA [10]): 10.2 µM | Activity (Quadruplex DNA [11]): Active | Kd (Quadruplex DNA [13]): 4.4 µM | Selectivity ratio (unidentified [14]): 3 to 5 | Selectivity ratio [15]: 3 to 5 | Activity (Quadruplex DNA [16]): 37% | Activity (Quadruplex DNA [18]): Active | Selectivity ratio (unidentified [20]): 3 to 5 | Drug uptake [24]: Active | Kd (Quadruplex DNA [25]): 11.1 µM | Activity (Quadruplex DNA [26]): Active | Activity (dsDNA [27]): inactive | ΔTm (dsDNA [2]): 2 °C | Activity (Quadruplex DNA [28]): Active | Activity (dsDNA [30]): inactive | ΔTm (Quadruplex DNA [3]): 22 °C | ΔTm (Quadruplex DNA [4]): 15 °C | Activity (Quadruplex DNA [32]): inactive | ΔTm (Quadruplex DNA [5]): 11 °C | Activity (Quadruplex DNA [34]): Active | Kd (Quadruplex DNA [37]): 4.2 µM | Activity (dsDNA [39]): inactive
Compound: CN(C)CCCn1cc(CNC(=O)c2ccc(Nc3ccc(-c4ccc(Nc5ccc(C(=O)NCc6cn(CCCN(C)C)nn6)cc5)c5ccccc45)c4ccccc34)cc2)nn1
Activity (HeLa [6]): 4.2% | Activity (HeLa [12]): Non-Toxic | Activity (HeLa [17]): 12% | IC50 (A549): ≥ 40 µM | IC50 (HeLa [19]): 5.53 µM | Activity (Quadruplex DNA [21]): 58% | Activity (Quadruplex DNA [22]): 68% | Activity (HeLa [23]): Non-Toxic | Activity (HeLa [29]): 29.9% | Activity (HeLa [31]): Active | IC50 (C2C12): ≥ 40 µM | Activity (HeLa [33]): 55.9% | Activity (HeLa [35]): 33.7% | Activity (HeLa [36]): 32.2% | Activity (HeLa [38]): 0.6%
